# Results reported in PubChem BioAssay AID1381 (University of Pittsburgh Molecular Library Screening Center, 2008).
# The whole screen tested about 220,000 compounds, of which about 1,000 (0.45%) were called active.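 The calls were made as follows: active = plate z-score of nuclear minus cytoplasmic receptor signal below a set negative limit, without overly bright fluorescence or cell loss (cut at about -3.5 in these data, passing the limit was not always enough); inactive = the rest, inconclusive results apart.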 Only a selection was taken, and actives are over-represented in it overall.
# Test: inhibitors of GR-EGFP nuclear translocation, primary screen, dynein cargo transport inhibitor project, imaging, high-content, 3617.4 mouse cells (AID 1381)
# Conditions: stimulated with dexamethasone, 1 µM
# How it was run: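 Buffer or medium: Induction medium lacking tetracycline, stripped serum | Also added: Dexamethasone agonist, 1.0 µM final, for 30 min | Timing: 48 h induction, 1 h compound, 30 min dex at 37 °C | Detection: Formaldehyde fixation, Hoechst nuclear stain, 10x automated fluorescence imaging | Measure: Nuclear versus cytoplasmic GR-EGFP signal, averaged per well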
# [1] = measured here: cell count per field, at 50 µM
# [2] = measured here: cytoplasmic GR-EGFP intensity, at 50 µM, stronger effect = higher value
# [3] = measured here: nuclear GR-EGFP intensity, at 50 µM, stronger effect = lower value
# [4] = measured here: cell count per field, at 20 µM
# [5] = measured here: cytoplasmic GR-EGFP intensity, at 20 µM, stronger effect = higher value
# [6] = measured here: nuclear GR-EGFP intensity, at 20 µM, stronger effect = lower value
SMILES,"z-score (at 50 µM, stronger effect = lower value)",z-score [1],z-score [2],z-score [3],"z-score (at 20 µM, stronger effect = lower value)",z-score [4],z-score [5],z-score [6]
COC(=O)[C@@H]1CC[C@H](C)[C@@H](c2ccc(C)cc2)N1C(=O)c1ccc(/C=N/O[C@H](C)c2cn([C@@H]3COC[C@H]3O)nn2)cc1,–,–,–,–,0.697 (inactive),0.326,-0.241,0.639
O=C1/C(=C/c2ccc3c(c2)OCO3)CCC/C1=C\c1ccc2c(c1)OCO2,–,–,–,–,0.645 (inactive),-1.87,1.28,0.356
CCOC(=O)CN(Cc1ccc(OC)c(OC)c1)S(=O)(=O)c1ccc(OC)cc1,–,–,–,–,-0.369 (inactive),0.666,-0.0278,0.0349
COc1ccc(Cl)cc1-n1c(C)cc(C(=O)OCC(=O)N2CC(=O)Nc3ccccc32)c1C,–,–,–,–,-0.945 (inactive),0.925,-0.291,-0.693
O=C1C=C(c2ccc(Cl)cc2)C(=O)N1Nc1ccccc1,–,–,–,–,-4.4 (active),-0.124,2.35,-1.87
O=c1[nH]c(N2CCN(Cc3ccc4c(c3)OCO4)CC2)nc2c1CCCC2,–,–,–,–,-1.03 (inactive),2.27,-0.309,-0.0483
CCCSC(=S)NC1CCS(=O)(=O)C1 (stereo unspecified),–,–,–,–,-1.85 (inactive),0.977,-0.0684,-0.34
Clc1ccc(CN2CCN(/N=C/c3cccnc3)CC2)cc1,–,–,–,–,-0.266 (inactive),0.201,-0.295,-0.167
Cc1cc(C)c2c3c(sc2n1)C(c1ccccc1)C(C#N)=C(N)O3 (stereo unspecified),-4.27 (active),2.33,1.49,-2.28,–,–,–,–
C/C(CC(=O)Nc1cccc(F)c1)=N\NC(=O)C(=O)NC1CCCCC1,–,–,–,–,-0.0686 (inactive),0.185,-0.304,-0.00364
CCCC1NC(=S)NC(C)=C1C(C)=O (stereo unspecified),–,–,–,–,0.661 (inactive),0.486,-0.194,0.234
CCCN(c1ccc(C)cc1)c1nc(=O)c2cccnc2s1,–,–,–,–,0.0477 (inactive),0.0213,-0.295,0.0592
C=CCn1cc(C(=O)NCc2ccc(Cl)cc2)c(=O)c2cc(S(=O)(=O)N(CC)CC)ccc21,–,–,–,–,0.479 (inactive),-0.781,-0.191,1.32
CC(=O)c1ccc(-c2nnc(CCC(=O)N(C)Cc3cnc4ccccn34)o2)s1,–,–,–,–,-0.0124 (inactive),-0.441,-0.212,0.00751
Cc1ccc(CN2CCC(N3CCC(C(=O)NCC4CCCO4)CC3)CC2)o1 (stereo unspecified),–,–,–,–,0.0309 (inactive),-0.115,-0.27,0.507
Cc1cc(C)c(C#N)c(SCc2[nH]nc3c2C(c2ccccc2)C(C#N)=C(N)O3)n1 (stereo unspecified),–,–,–,–,-0.933 (inactive),1.23,-0.0183,-0.255
O=Cc1cn(Cc2ccccc2)nc1-c1cccnc1,–,–,–,–,-0.988 (inactive),0.721,-0.215,-0.566

SMILES,"z-score (at 50 µM, stronger effect = lower value)",z-score [1],z-score [2],z-score [3],"z-score (at 20 µM, stronger effect = lower value)",z-score [4],z-score [5],z-score [6]
COc1ccc2c(c1)cc1n2CCN=C1NN,–,–,–,–,1.67 (inactive),-0.465,-0.0728,0.848
Cn1c(=O)c([N+](=O)[O-])c(Oc2ccccc2)c2ccccc21,–,–,–,–,-6.51 (active),0.669,1.62,-2.76
O=C(NCc1ccccc1)c1ccc(CNc2c(N3CCCC3)c(=O)c2=O)cc1,–,–,–,–,1.94 (inactive),-1.79,-0.175,1.39
CCOc1ccc(Br)cc1S(=O)(=O)Nc1cccc(S(=O)(=O)N(CC)CC)c1,–,–,–,–,-0.331 (inactive),0.488,-0.167,-0.464
COc1ccc(CCNC(=O)c2ccc(CS(=O)(=O)c3ccc(Br)cc3)o2)cc1OC,–,–,–,–,0.736 (inactive),0.162,-0.215,0.28
COc1ccc(C(CCN(Cc2ccc(OC)c(OC)c2)C(=O)CCl)c2ccccc2)cc1 (stereo unspecified),–,–,–,–,-5.18 (active),-0.271,0.893,-2.94
O=C(Nn1c(SCc2ccc([N+](=O)[O-])cc2)nc2ccccc2c1=O)c1ccc(F)cc1,–,–,–,–,-0.621 (inactive),3.84,-0.327,-0.596
C[C@@H]1C[C@@H]2O[C@H]2/C=C\C=C\C(=O)Cc2c(Cl)c(O)cc(O)c2C(=O)O1,–,–,–,–,-3.8 (active),0.512,1.82,-1.89
COCCN(Cc1nc(-c2ccc(C(F)(F)F)cc2)no1)C(C)C,–,–,–,–,-0.214 (inactive),0.527,-0.267,0.0742
CCN(CC)c1ccc2cc(C(=O)O)c(=O)oc2c1,–,–,–,–,0.513 (inactive),-0.14,-0.259,0.0952
CCOC(=O)c1cc2c(ccn2C)n1CC(=O)N1CCC(C)CC1,-0.704 (inactive),0.841,-0.262,-1.05,–,–,–,–
S=c1[nH]nc(-c2cccnc2)n1/N=C/C(Cl)=C\c1ccccc1,–,–,–,–,-0.315 (inactive),-1.55,0.22,0.116
Cn1cnnc1SCC(=O)NNC(=O)COc1ccc(Br)cc1,–,–,–,–,0.431 (inactive),0.453,-0.218,-0.126
C=CS(=O)c1sc(Cl)c(N2CCOCC2)c1[N+](=O)[O-] (stereo unspecified),–,–,–,–,-5.81 (active),-1.51,2.63,-2.55
CCC1=C/C(=C\c2ccc3c(c2)OCO3)C(=O)S1,–,–,–,–,-3.72 (active),0.295,0.919,-1.39
CCCCCCc1cc2cc(-c3nnc(-c4cccc(OC)c4)o3)c(=O)oc2cc1O,-2.6 (inactive),-0.146,22.1,2.79,–,–,–,–
CCOc1ccc(C(=O)NC2CCN(CC(=O)NCc3cccs3)CC2)cc1,–,–,–,–,-1.07 (inactive),-0.199,-0.19,-0.737
